From ChEMBL document CHEMBL4811236, “New class of hantaan virus inhibitors based on conjugation of the isoindole fragment to (+)-camphor or (-)-fenchone hydrazonesv” (Bioorg Med Chem Lett, 2021)

Key:
[1] = Cytotoxicity against MDCK cells by MTT assay; type: cell-based, Canis lupus familiaris; conditions: dog
[2] = Cytotoxicity against human HEK293T cells measured after 72 hrs by MTT assay; type: cell-based, HEK-293T
Summary of the method: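 HEK293T cells were exposed to compounds for 72 h. CC50 was the concentration causing 50% cell death, reported as M ± I95, n = 3.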

[3] = system: Orthohantavirus hantanense; assay: Antiviral activity against Hantaan 76-118 pseudovirus infected in MDCK cells assessed as reduction in virus replication incubated for 48 hrs by luminescence assay; type: functional, organism-based
[4] = system: Vesicular stomatitis virus; assay: Antiviral activity against pseudotyped recombinant vesicular stomatitis virus delta G Gn-Gc infected HEK293T cells assessed as reduction in virus replication incubated for 48 hrs by luminescence assay; type: functional, organism-based; conditions: HEK-293T
Summary of the method: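 Gn-Gc-pseudotyped VSV-ΔG particles were made by transfecting HEK293T cells with a Hantaan 76–118 Gn-Gc plasmid, adding VSV-ΔG-G after 48 h, and harvesting the supernatant 48 h later. Pseudovirus (500,000 RLU) was preincubated with a range of compound concentrations for 1 h, then a HEK293T cell suspension was added. IC50 reported as M ± I95, n = 3.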

[5] = Selective index, ratio of CC50 for MDCK cells to IC50 for Hantaan 76-118; type: toxicity; conditions: dog, read-out: Ratio CC50/IC50
[6] = Selective index, ratio of CC50 for HEK293T cells to IC50 for antiviral activity against pseudotyped recombinant vesicular stomatitis virus delta G Gn-Gc infected HEK293T cells; type: toxicity; conditions: human, read-out: Ratio CC50/IC50
Summary of the method: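 Selectivity index was calculated as CC50 (HEK293T, 72 h exposure) divided by IC50 against rVSV-ΔG-Gn-Gc pseudovirus in HEK293T cells.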

[7] = system: Orthohantavirus hantanense; assay: Antiviral activity against HTNV strain 76-118 infected african green monkey Vero E6 cells measured after 3 days by plaque-formation assay; type: functional, organism-based; conditions: 76-118, Vero C1008, 72 h
[8] = Orthohantavirus hantanense, 76-118, MDCK, 48 h, read-out: IC50

CCN1CC23C=CC(O2)C(C(=O)N/N=C2\C[C@H]4CC[C@]2(C)C4(C)C)C3C1=O (mixture of isomers)
CC50 at 336 h [1]: 250 µM
CC50 at 72 h [2]: 1070 µM
IC50 ([3]; mdck): Not Active
IC50 [4]: 790 µM

COc1ccc(N2CC34C=CC(C)(O3)C(C(=O)N/N=C3\C[C@H]5CC[C@]3(C)C5(C)C)C4C2=O)cc1 (mixture of isomers)
selectivity ratio [5]: 6
CC50 at 336 h [1]: 120 µM
IC50 [3, 8]: 19 µM

CC12C=CC3(CN(c4ccccc4)C(=O)C3C1C(=O)N/N=C1\C[C@H]3CC[C@]1(C)C3(C)C)O2 (mixture of isomers)
selectivity ratio [5]: 10
CC50 at 336 h [1]: 142 µM
CC50 at 72 h [2]: 448 µM
selectivity ratio [6]: 4
IC50 [3, 8]: 14 µM
IC50 [4]: 96 µM

CC12C=CC3(CN(CCc4ccccc4)C(=O)C3C1C(=O)N/N=C1\C[C@H]3CC[C@]1(C)C3(C)C)O2 (mixture of isomers)
selectivity ratio [5]: 4
CC50 at 336 h [1]: 195 µM
CC50 at 72 h [2]: 216 µM
selectivity ratio [6]: 3
IC50 [3, 8]: 42 µM
IC50 [4]: 69 µM

CSc1nc2[nH]nc([N+](=O)[O-])c(=O)n2n1
selectivity ratio [5]: 26
CC50 at 336 h [1]: 368 µM
CC50 at 72 h [2]: 1510 µM
selectivity ratio [6]: 4
IC50 [3, 8]: 14 µM
IC50 [4]: 408 µM

CC12CCC3(CN(c4ccccc4)C(=O)C3C1C(=O)N/N=C1\C[C@H]3CC[C@]1(C)C3(C)C)O2 (mixture of isomers)
selectivity ratio [5]: 6
CC50 at 336 h [1]: 130 µM
CC50 at 72 h [2]: 1450 µM
selectivity ratio [6]: 3
IC50 [3, 8]: 20 µM
IC50 [4]: 375 µM

CC12C=CC3(CN(c4ccccc4)C(=O)C3C1C(=O)N/N=C1\C(C)(C)[C@H]3CC[C@]1(C)C3)O2 (mixture of isomers)
selectivity ratio [5]: 140
CC50 at 336 h [1]: 1060 µM
CC50 at 72 h [2]: 1180 µM
selectivity ratio [6]: 3
IC50 [3, 8]: 7.6 µM
IC50 [4]: 431 µM

COc1ccc(N2CC34C=CC(C)(O3)C(C(=O)N/N=C3\C(C)(C)[C@H]5CC[C@]3(C)C5)C4C2=O)cc1 (mixture of isomers)
selectivity ratio [5]: 9
CC50 at 336 h [1]: 292 µM
CC50 at 72 h [2]: 152 µM
selectivity ratio [6]: 2
IC50 [3, 8]: 30 µM
IC50 [4]: 74 µM

CC(C)N1CC23C=CC(C)(O2)C(C(=O)N/N=C2\C[C@H]4CC[C@]2(C)C4(C)C)C3C1=O (mixture of isomers)
selectivity ratio [5]: 3
CC50 at 336 h [1]: 250 µM
CC50 at 72 h [2]: > 2500 µM
selectivity ratio [6]: 5
IC50 [3, 8]: 92 µM
IC50 [4]: 468 µM

CC12C=CC3(CN(c4ccc(Br)cc4)C(=O)C3C1C(=O)N/N=C1\C[C@H]3CC[C@]1(C)C3(C)C)O2 (mixture of isomers)
CC50 at 336 h [1]: 78 µM
CC50 at 72 h [2]: 175 µM
IC50 ([3]; mdck): Not Active
IC50 [4]: 120 µM

CC12C=CC3(CN(Cc4ccccc4)C(=O)C3C1C(=O)N/N=C1\C[C@H]3CC[C@]1(C)C3(C)C)O2 (mixture of isomers)
selectivity ratio [5]: 7
CC50 at 336 h [1]: 245 µM
CC50 at 72 h [2]: 335 µM
selectivity ratio [6]: 2
IC50 [3, 8]: 33 µM
IC50 [4]: 147 µM

COCCN1CC23C=CC(O2)C(C(=O)N/N=C2\C[C@H]4CC[C@]2(C)C4(C)C)C3C1=O (mixture of isomers)
CC50 at 336 h [1]: 250 µM
CC50 at 72 h [2]: 1030 µM
IC50 ([3]; mdck): Not Active
IC50 [4]: > 800 µM

CCCCN1CC23C=CC(C)(O2)C(C(=O)N/N=C2\C[C@H]4CC[C@]2(C)C4(C)C)C3C1=O (mixture of isomers)
selectivity ratio [5]: 9
CC50 at 336 h [1]: 246 µM
IC50 [3, 8]: 26 µM

CCC12C=CC3(CN(c4ccccc4)C(=O)C3C1C(=O)N/N=C1\C(C)(C)[C@H]3CC[C@]1(C)C3)O2 (mixture of isomers)
selectivity ratio [5]: 3
CC50 at 336 h [1]: 120 µM
IC50 [3, 8]: 40 µM

CC1(C)[C@@H]2CC[C@@]1(C)/C(=N/NC(=O)c1ccccc1)C2
CC50 at 336 h [1]: > 150 µM
CC50 at 72 h [2]: 1100 µM
IC50 ([3]; mdck): Not Active
IC50 [4]: 780 µM

O=c1c2ncn([C@@H]3O[C@H](CO)[C@@H](O)[C@H]3O)c2ncn1-c1cccc(F)c1
EC50 [7]: 94 µM

CC1(C)[C@@H]2CC[C@@]1(C)/C(=N/NC(=O)C1C3OC4(CN(c5ccccc5)C(=O)C14)C1OC31)C2 (mixture of isomers)
selectivity ratio [5]: 5
CC50 at 336 h [1]: 195 µM
CC50 at 72 h [2]: 1040 µM
selectivity ratio [6]: 5
IC50 [3, 8]: 37 µM
IC50 [4]: 195 µM

CC12C=CC3(CN(c4ccc(Br)cc4)C(=O)C3C1C(=O)N/N=C1\C(C)(C)[C@H]3CC[C@]1(C)C3)O2 (mixture of isomers)
CC50 at 336 h [1]: 80 µM
CC50 at 72 h [2]: 78 µM
IC50 ([3]; mdck): Not Active
IC50 [4]: 65 µM

CC1(C)[C@@H]2CC[C@@]1(C)/C(=N/NC(=O)c1cccc3c1C(=O)N(Cc1ccccc1)C3)C2
CC50 at 336 h [1]: > 300 µM
IC50 ([3]; mdck): Not Active

CC12C=CC3(CN(c4ccccc4)C(=O)C3C1C(=O)N/N=C1\CC3CCC1C3)O2 (mixture of isomers)
selectivity ratio [5]: 9
CC50 at 336 h [1]: 269 µM
IC50 [3, 8]: 28 µM

NC(=O)c1ncn([C@@H]2O[C@H](CO)[C@@H](O)[C@H]2O)n1 [RIBAVIRIN]
CC50 at 336 h [1]: 20 µM
IC50 ([3]; mdck): Not Active

CC1(C)[C@@H]2CC[C@@]1(C)/C(=N/NC(=O)C1C3C=CC4(CN(Cc5ccccc5)C(=O)C14)O3)C2 (mixture of isomers)
CC50 at 336 h [1]: 250 µM
CC50 at 72 h [2]: 860 µM
IC50 ([3]; mdck): Not Active
IC50 [4]: 750 µM
